# Assay outcomes (PubChem BioAssay)
# Arr AP2 block – inhibitors of human beta-arrestin and AP2 interaction. inhibition, % at 10 µM. FITC-arrestin peptide / GST-AP2 beads, flow cytometry; AP2 beta2 appendage carries R879A mutation. 0.31% of 340,000 active. AID 504490;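 active = inhibition above a set limit, near 3 SD of compounds lacking own fluorescence, cut at about 54% in these data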;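 note: plate controls were DMSO wells for no effect and 5 µM unlabelled arrestin peptide for full effect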
#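 Material – GST-tagged AP2 beta2-adaptin appendage (R879A) on 4 µm glutathione beads · Probe or stimulus – fluorescein-tagged arrestin peptide at 50 nM final · Timing – 12 min plus 1 h, RT · Detection – bead flow cytometry, FITC channel · Read-out basis – inhibition as reduced fluorescein signal on beads, percent · Medium – PBS plus Tween 20 (0.05%) and BSA (0.1%)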
# MEKK3 PB1 HTS – raises or lowers MEK5 binding to the human MEKK3 PB1 domain; AID 1529; 1.4% of 290,000 active; binding response (% of control), % at 10 µM; Q99759; bead-based flow cytometry, Alexa488-MEK5 binding to MEKK3; actives lie on both sides; 0 = blocked by unlabeled MEK5, 100 = vehicle;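 active = binding response more than 3 SD above or below the average of its plate-row segment, actives on both sides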;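 note: Alexa488 bead fluorescence after subtracting the streptavidin-only scavenger bead signal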
# Target sequence (Q99759 whole entry, looked up, the tested form may be a part): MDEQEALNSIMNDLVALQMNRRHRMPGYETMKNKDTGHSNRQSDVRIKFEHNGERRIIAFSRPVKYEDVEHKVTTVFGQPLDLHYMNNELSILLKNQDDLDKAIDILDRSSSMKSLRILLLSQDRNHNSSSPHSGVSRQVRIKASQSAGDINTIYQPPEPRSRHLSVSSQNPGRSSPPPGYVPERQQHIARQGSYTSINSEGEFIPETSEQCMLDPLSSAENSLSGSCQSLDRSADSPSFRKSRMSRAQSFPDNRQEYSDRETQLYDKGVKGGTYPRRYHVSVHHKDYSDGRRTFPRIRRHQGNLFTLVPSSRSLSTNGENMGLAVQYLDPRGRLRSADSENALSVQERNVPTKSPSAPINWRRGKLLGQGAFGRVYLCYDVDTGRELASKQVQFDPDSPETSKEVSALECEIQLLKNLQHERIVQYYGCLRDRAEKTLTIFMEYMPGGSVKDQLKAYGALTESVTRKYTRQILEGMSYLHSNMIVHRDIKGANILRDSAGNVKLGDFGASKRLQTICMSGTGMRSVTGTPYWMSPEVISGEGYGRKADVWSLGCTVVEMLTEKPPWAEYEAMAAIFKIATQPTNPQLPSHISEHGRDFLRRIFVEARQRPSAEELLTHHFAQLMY
# MEKK2mut PB1 HTS – signal of MEK5 binding to mutant human MEKK2 PB1 domain; bead flow cytometry, Alexa488-MEK5 binding to MEKK2 mutant; percent response, % at 10 µM; 0.35% of 290,000 active; AID 1530; in the data active = percent response above about 24%, passing the limit was not always enough
# MEKK2 WT-MEK5 – raises or lowers MEK5 binding to wildtype human MEKK2 PB1 domain; Q9Y2U5; bead flow cytometry, Alexa488-MEK5 binding to MEKK2 WT; actives lie on both sides; binding response (% of control), % at 10 µM; 1.1% of 290,000 active; AID 1531; in the data active = binding response below about 67% or above about 130%
# Numbers without * were called inactive; / = no result given; [ ] = remark or other dose. In the library only some 2.3% were active in any assay of this set; here they are far more common.
SMILES,Arr AP2 block,MEKK3 PB1 HTS,MEKK2mut PB1 HTS,MEKK2 WT-MEK5
Cc1cccc(NC(=O)Nc2ccccc2[N+](=O)[O-])n1,-6.6,103.0,2.0,102.0
NC(=O)CCN1CCCCC1,28.6,98.0,-10.0,91.0
CC(Cc1n[nH]c(=S)n1N)c1ccccc1 (stereo not given),-0.7,107.0,11.0,110.0
COc1ccc(CCN(C)C(=O)CCc2nnc(-c3ccccc3)o2)cc1OC,1.3,94.0,-12.0,7.0*
O=C(Cn1c(=O)c2cccn2c2ccc(F)cc21)NCCCN1CCN(c2ccccc2F)CC1,17.8,108.0,27.0*,156.0*
CCN(CC)c1ccc(-c2sc(Nc3ccccc3)n[n+]2-c2ccc(F)cc2)cc1,1.9,103.0,76.0*,33.0*
O=S(=O)(c1ccccc1)N1N=C(c2ccc(Br)cc2)CC1c1ccco1 (stereo not given),18.8,102.0,17.0,17.0*
CCOC(=O)c1ccc(NC(=O)c2nc(SC)ncc2Cl)cc1,22.1,101.0,1.0,102.0
O=C(Nn1cnnc1)c1ccccc1Cl,-2.2,100.0,-4.0,100.0
CCOC(=O)C1CCN(C(=O)Cc2ccc(C)cc2)CC1,1.4,104.0,1.0,107.0
CCN1C(=O)[C@H]2[C@H]3CN=C(SCc4ccc(C)cc4)N3[C@@](C)(C(=O)OC)[C@H]2C1=O,17.3,/,/,/
CCN1CCN(CCNC(=O)c2ccc3c(c2)N(Cc2ccc(F)cc2)C(=O)/C(=C/c2ccccc2)S3)CC1,4.8,118.0,117.0*,278.0*
COc1cc(/C=N/N=C(/C(=O)c2ccccc2)c2ccccc2)cc(OC)c1O,3.9,135.0*,0.0,105.0
CCOC(=O)c1sc(Nc2ccc(Br)cc2)nc1C,-12.3,107.0,5.0,-4.0*
CC(C)CNS(=O)(=O)c1ccc(Br)cc1N1CCC[C@@H]1CO,2.9,/,/,/
COc1ccc(S(=O)(=O)N(C)CC(=O)Nc2ccccc2SC)cc1,-0.2,97.0,-2.0,101.0
CS(=O)(=O)N1N=C(c2cccs2)CC1c1ccccc1 (stereo not given),22.3,95.0,12.0,0.0*
Cc1ccc(/C=C2/Sc3ccc(C(=O)NCCN4CCOCC4)cc3NC2=O)cc1,-2.2,101.0,4.0,108.0
Nc1nc(-c2cccnc2)nn1C(=O)c1ccc(Cl)cc1,-5.9,96.0,2.0,-3.0*
O=C(CCCN1C(=O)c2cccc3cccc(c23)C1=O)N1CCN(c2ccccn2)CC1,0.7,129.0*,0.0,109.0
CN(Cc1ccccc1)c1nc2nonc2nc1N1CCCC(CN2CCCC2=O)C1 (stereo not given),3.5,71.0,-30.0,75.0
N#Cc1c(NCCN)nc(NCc2ccccc2)c2c1CCN(Cc1ccccc1)C2,-4.8,104.0,36.0*,169.0*
COc1ccc(C2CC(c3ccccc3)=NN2C(=O)c2cccs2)cc1 (stereo not given),0.1,99.0,0.0,96.0
CN1CCN(c2ccc(NC(=O)c3ccc(Oc4ccccc4)cc3)cc2)CC1,-11.3,100.0,27.0*,124.0
O=C1c2cccc3cccc(c23)C(=O)N1CC1CCN(CC(O)COc2ccc3ccccc3c2)CC1 (stereo not given),-4.1,/,/,/
SMILES,Arr AP2 block,MEKK3 PB1 HTS,MEKK2mut PB1 HTS,MEKK2 WT-MEK5
COc1ccc(N=Cc2ccccc2O)cc1,-12.6,/,/,/
CCc1nccn1CCC(=O)NC1CCCc2c1cnn2-c1ccc(F)cc1F (stereo not given),52.0,71.0*[inhibitor],-22.0,66.0*[inhibitor]
CCc1ccc(Nc2n[n+](-c3ccccc3)c(-c3c(Cl)cccc3Cl)s2)cc1,28.6,105.0,9.0,133.0
CN1CCN(c2ccc(NC(=S)NC(=O)c3cccc4c(Cl)cccc34)cc2)CC1,10.8,101.0,28.0*,170.0*
O=C(NCCS(=O)(=O)NCc1ccc2c(c1)OCO2)c1ccccc1,-1.2,/,/,/
O=C1Nc2cc(C(=O)NCCCN3CCCC3)ccc2S/C1=C/c1ccccc1F,23.0,103.0,13.0,138.0*
CCOc1ccc(Br)cc1/C(C)=N\NC1=NCCN1,-9.8,96.0,-1.0,105.0
Cc1c(N(C)C)nc2ccccc2c1N,1.9,118.0,10.0,123.0
O=C(NC1CCCCC1)N1CCNCC1,5.8,99.0,1.0,102.0
O=C(N/N=C/c1ccncc1)c1cccc(NC(=O)c2ccc(Cl)cc2)c1,3.0,54.0*[inhibitor],-3.0,66.0
CCn1c(N2CCN(CC(=O)c3ccc(OC)cc3)CC2)nc2ccccc21,-2.9,2.0*[inhibitor],-18.0,2.0*[inhibitor]
COC(=O)Cc1ccc(NC(=S)NCCSc2ccc(Cl)cc2)cc1,30.4,92.0,-10.0,94.0
CC1CCN(CCNC(=O)c2ccc3c(=O)n(Cc4ccc(Cl)cc4)c(=S)[nH]c3c2)CC1,-7.1,101.0,39.0*,175.0*
Cc1ccsc1CNCC(O)c1ccccc1 (stereo not given),15.5,103.0,8.0,102.0
Cc1cccc(NC(=O)CSc2n[nH]c(-c3ccncc3)n2)c1C,4.1,103.0,11.0,106.0
COc1ccc(CN2CCN(S(=O)(=O)c3ccc(F)cc3)CC2)cc1OC,3.6,13.0*[inhibitor],-18.0,22.0*[inhibitor]
CC(=O)NCCc1c[nH]c2ccc(O)cc12,-0.2,102.0,2.0,106.0
CCCCCCOc1ccc(N2C(=O)CC(NCc3ccc(S(N)(=O)=O)cc3)C2=O)cc1 (stereo not given),-6.4,95.0,-2.0,-4.0*
c1ccc(CCCNCCCn2cnc3c(OCc4ccccc4)ncnc32)cc1,15.3,/,/,/
C=CCn1c(C)cc(-c2csc(N)n2)c1C,6.8,99.0,9.0,100.0
CC(NC(=O)C1CCC(C)(C(=O)O)C1(C)C)c1ccccc1 (stereo not given),18.9,102.0,2.0,102.0
O=S(=O)(c1cccc(NC(=S)N2CCN(c3cccc(Cl)c3)CC2)c1)C(F)F,-4.4,134.0*,2.0,117.0
CC(=O)N1c2ccc(S(=O)(=O)N3CCC(C(=O)NCCc4ccc(Cl)cc4)CC3)cc2CC1C (stereo not given),-9.1,100.0,2.0,105.0
CCc1nnc(NC(=O)CSc2ccc(-c3cccs3)nn2)s1,-1.6,90.0,-11.0,83.0
O=C(CNC(=O)c1ccccc1)Nc1cccc(C(F)(F)F)c1,-2.2,93.0,-115.0,43.0*[inhibitor]
SMILES,Arr AP2 block,MEKK3 PB1 HTS,MEKK2mut PB1 HTS,MEKK2 WT-MEK5
O=c1[nH]c(=O)c2[nH]c(=S)n(-c3ccccc3)c2[nH]1,-9.7,/,/,/
Cc1cc(C(=O)NNC(=O)c2cccs2)c(C)o1,3.3,/,/,/
COC(=O)c1ccc(NC(=O)CSc2nncn2-c2ccccn2)cc1,2.9,0.0*[inhibitor],-24.0,-11.0*[inhibitor]
CCn1nc(C)c(CN2CCC(C(=O)Nc3cccc(-c4cccc(Cl)c4)c3)CC2)c1C,-30.4,100.0,12.0,146.0*
COc1ccccc1N1CCN(CCCNC(=O)C2CCCN(c3ncnc4c3nc3n4CCCCC3)C2)CC1 (stereo not given),2.0,103.0,21.0,136.0*
CCN1CCN(CCNC(=O)c2ccc3nc(-c4cccc(C)c4)c(-c4cccc(C)c4)nc3c2)CC1,-7.3,104.0,25.0*,151.0*
